# Screens: PubChem, Broad Institute
# PGC1a acetyl inh: inhibitors of PGC1a acetylation signal, primary screen, cell-based, U2OS, AlphaScreen, inhibitor mode. inhibition, % at 15.6 µM. 0.17% of 350,000 active. AlphaScreen anti-acetyl-lysine; with virally co-expressed GCN5 acetyltransferase. AID 651687, 2012;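 active means every replicate shows inhibition of at least 40%; inconclusive means mean inhibition at least 40% but some replicate below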;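 further: 0% = neutral control wells and 100% = positive control wells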
# HIV Env fusion: inhibitors of HIV-1 Env-driven cell-cell fusion, primary screen, HeLa-JRFL effector, CEM21 target cells, luciferase. inhibition, % at 12.3 µM. 1.1% of 360,000 active;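 active means mean replicate inhibition score of at least 50 and every replicate individually at or above 50; inconclusive means only one of the two criteria met; inactive means mean below 50 and not all replicates reaching 50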;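 further: 0% = plate neutral controls and 100% = maraviroc near 300 nM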
# FN deposition inh: inhibitors of fibronectin matrix deposition, primary screen, AH1F cells, Alexa488-fibronectin fluorescence, plate reader. inhibition, % at 12.6 µM. 0.086% of 350,000 active. AH1F fibroblasts, overnight. AID 743247, 2014;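 active means mean inhibition across replicates of 30% or more, regardless of how many single replicates reach that level; inconclusive means mean under 30% yet at least half of replicates reach 30%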;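 further: positive control wells lacked labelled fibronectin entirely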
#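 Measured by – fluorescence 485/525 nm · System – AH1F fibroblast monolayer, labelled fibronectin deposition · Amount – 10000 cells per well · Buffer or medium – serum-reduced DMEM (2% serum) · Doses – single dose, pinned · Also added – fluorescent fibronectin at 24 nM final · Schedule – 1 h cell attachment, overnight exposure to compound and label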
# PAX8 reporter: inhibitors of PAX8-driven TPO luciferase reporter, primary screen, RMG-I cells, single concentration | 1.2% of 360,000 active | inhibition, % at 12.6 µM | SteadyGlo, 24 h;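 active means mean replicate inhibition at least 60% with every replicate also reaching 60%; inconclusive means only one of the two criteria is met; inactive means mean below 60% and not all replicates reaching 60%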;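 further: luciferase light reporting Pax8 driven TPO promoter activity; plate controls were median of neutral control wells for no effect and mitoxantrone controls for full effect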
# FGF22 binding: binders of human FGF22 protein, primary screen, FGF22 synaptogenesis inhibitor project, biophysical, thermal shift, single point; recombinant FGF22 thermal shift, SYPRO orange fluorescence; percent of sucrose octasulfate shift, DMSO zero; activity (Tm shift, normalised), % at 9.99 µM; 1.5% of 340,000 active; AID 651658, 2012;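 active means mean Tm shift, scaled 0 neutral to 100 positive control, at about 1.3% or above, every replicate too, limit read from the data; inconclusive means no clear call, values can overlap the other calls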
# Target sequence (Q9HCT0 whole entry, looked up): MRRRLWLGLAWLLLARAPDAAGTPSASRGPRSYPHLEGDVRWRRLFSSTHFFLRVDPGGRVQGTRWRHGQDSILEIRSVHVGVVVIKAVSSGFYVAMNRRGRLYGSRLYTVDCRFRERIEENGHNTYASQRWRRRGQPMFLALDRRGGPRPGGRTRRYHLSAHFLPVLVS
# EWS-Fli inh: EWS/Fli-driven NR0B1 reporter inhibitors, primary screen, A673 cells, NR0B1 luciferase, luminescence, MLPCN library | viability-normalised | inhibition, % at 12.6 µM | 0.67% of 350,000 active;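 active means mean inhibition of at least 50% after viability correction, with every replicate also passing that limit; inconclusive means mean reaches 50% but only one of two replicates passes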;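 further: firefly luciferase signal divided by Alamar Blue viability fluorescence both relative to DMSO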
# An asterisk follows results filed as active; i = inactive; ? = inconclusive; . = no result given; [ ] = dose if it differs, or a comment. Only some compounds are listed: those with a hit (about 3.1% of all), similar ones and a draw of the others.
SMILES,PGC1a acetyl inh,HIV Env fusion,FN deposition inh,PAX8 reporter,FGF22 binding,EWS-Fli inh
C[C@@H]1CN([C@@H](C)CO)C(=O)Cc2cc(NC(=O)Nc3ccccc3)ccc2O[C@@H]1CN(C)Cc1ccc(Cl)c(Cl)c1,-6.3,-66.1[16.7 µM],.,?,0.2,8.4
Cn1ccnc1SCc1nc2c(cnn2-c2ccccc2)c(=O)[nH]1,.,.,2.1,139.8*,0.2,2.0
CCCNC(=O)C[C@@H]1C[C@H]2c3cc(NC(=O)Cc4ccncc4)ccc3O[C@H]2[C@@H](CO)O1,4.6,93.3*[16.7 µM],-12.7,-11.6,-0.1,-2.0
O=C(CN1CCN(Cc2ccc(Cl)cc2)C1=O)NCCCN1CCN(c2ccc(F)cc2)CC1,6.2,67.7*,-1.3,.,.,.
NCC(O)COCCC12CC3CC(CC(C3)C1)C2 (centres undefined),-5.2,-7.6,-1.9,.,.,.
O=C1[C@H]2[C@@H](c3ccc(F)cc3)N3C(=O)N(c4ccc(Br)cc4)C(=O)[C@@]3(Cc3ccc(Cl)cc3)[C@H]2C(=O)N1C1CCCCC1,1.6,72.0*,-1.3,41.3,-0.4,1.9
C[C@H]1CN([C@@H](C)CO)C(=O)c2cc(-c3ccncc3)cnc2O[C@H]1CN(C)C(=O)c1ccc(F)cc1,-0.1,-8.1[16.7 µM],-0.7,.,-0.1,-13.0
C[C@@H]1CCCCO[C@H](CN(C)S(=O)(=O)c2ccc(F)cc2)[C@@H](C)CN([C@@H](C)CO)C(=O)c2cc(NS(=O)(=O)c3ccc(Cl)cc3)ccc2O1,2.5,-15.6[16.7 µM],1.4,?,.,1.8
C[C@@H]1CN([C@H](C)CO)C(=O)c2cc(-c3ccc(F)cc3)cnc2O[C@@H]1CN(C)C(=O)c1ccc(F)cc1,7.5,1.7[16.7 µM],-8.0,.,0.1,0.3
CN(C(=O)COc1ccccc1C(=O)NCCOc1ccccc1)c1ccccc1,.,11.6,3.2,74.0*,0.0,.
CN(C)CCCNC(=O)C[C@@H]1CC[C@H]2[C@@H](COC[C@H](O)CN2CC2CCCCC2)O1,.,.,-0.4,.,.,-12.8
O=C(O)CSCC(=O)Nc1ccc(Cl)cc1C(F)(F)F,.,11.6,.,3.0,-0.1,-10.4
O=C(C[C@@H]1C[C@H]2c3cc(NC(=O)Cc4ccncc4)ccc3O[C@H]2[C@@H](CO)O1)NCc1ccc(-c2ccccc2)cc1,-14.5,-45.6[16.7 µM],.,42.7,0.1,30.2
Cc1ccc(NC(=O)c2n[nH]c(=O)c3ccccc23)cc1S(=O)(=O)N1CCOCC1,.,-5.6,9.7,10.8,43.0*,7.1
Cc1cc(C)nc(NS(=O)(=O)c2ccc(NC(=O)c3ccc4c(c3)OCCO4)cc2)n1,0.7,10.9,-8.5,-5.6,43.3*,-0.7
Cc1ccc(N(CCC#N)C(=O)CCl)cc1C,20.3,31.4,.,?,0.1,71.7*
O=C(OCCO)c1c(-c2ccccc2)oc2c1C(OCCO)CCC2 (centres undefined),.,61.3*,.,-9.2,-0.1,-9.5
C/C=C/c1cnc2c(c1)C(=O)N([C@@H](C)CO)C[C@@H](C)[C@H](CN(C)C(=O)CN1CCOCC1)O2,6.0,-7.4[16.7 µM],-4.8,.,-0.2,-5.4
O=C(C[C@@H]1CC[C@@H](NS(=O)(=O)c2ccc(F)cc2)[C@@H](CO)O1)N1CCc2ccccc2C1,-5.5,-14.5[16.7 µM],.,-1.4,0.2,2.0
O=C(CCCN1C(=O)/C(=C/c2ccccc2Cl)SC1=S)NNC(=O)c1ccccc1Cl,.,49.3,7.3,12.2,0.0,65.6*
O=C(C[C@H]1CC[C@H](NC(=O)CN2CCOCC2)[C@H](CO)O1)NCCc1ccccc1,-8.7,-19.6[16.7 µM],.,-7.4,-0.2,-2.5
C[C@H]1CN([C@@H](C)CO)C(=O)c2cccc(NS(=O)(=O)c3ccc(Cl)cc3)c2O[C@H]1CN(C)C(=O)Nc1ccccc1,-17.5,.,.,-1.1,0.0,-8.6
CC1(Cc2ccccc2OC(F)(F)F)C(=O)Nc2ccc(S(=O)(=O)NC3CCCCC3)cc21 (centres undefined),-24.6,54.7,-3.4,8.4,-0.2,5.7
C[C@@H]1CCCCO[C@H](CN(C)Cc2ccc(Cl)c(Cl)c2)[C@H](C)CN([C@@H](C)CO)C(=O)c2cc(NC(=O)Nc3ccc(F)cc3)ccc2O1,?,-47.3,.,75.3*,-0.7,4.4
O=C(C[C@@H]1C=C[C@H](NC(=O)Nc2ccc(C(F)(F)F)cc2)[C@@H](CO)O1)NCc1ccccn1,-3.0,8.7[16.7 µM],2.1,2.5,-0.1,-14.8
SMILES,PGC1a acetyl inh,HIV Env fusion,FN deposition inh,PAX8 reporter,FGF22 binding,EWS-Fli inh
CCOC(=O)c1cn(CC#N)c2cc(F)c(F)cc2c1=O,11.2,-12.9,-25.1,-15.7,43.0*,-0.9
Cc1ccc(S(=O)(=O)N2CCCCC2)cc1NC(=O)CSc1nncn1-c1ccccc1,.,-147.3,0.7,18.3,43.2*,-1.3
CCOc1ccc(CCNC(=O)CSc2nnnn2C)cc1OCC,-0.3,-9.9,-6.8,9.0,0.1,5.6
C[C@H]1CCCCO[C@@H](CN(C)Cc2ccccc2)[C@@H](C)CN([C@@H](C)CO)C(=O)c2cc(NC(=O)Nc3ccc4c(c3)OCO4)ccc2O1,20.2,56.7*[16.7 µM],-6.3,45.5,-0.1,4.2
COc1ccccc1-c1cn(CC[C@@H]2CC[C@@H](NC(=O)Cc3ccccn3)[C@@H](CO)O2)nn1,-4.9,-12.7[16.7 µM],-3.8,27.2,0.1,-7.3
CCOC(=O)N1CCN(C(=O)C[C@H]2C[C@@]3(C(=O)OC)C(=C[C@H](C(C)(C)C)O[C@@H]3C)N(CCC3=CCCCC3)C2=O)CC1,.,97.7*,-3.5,32.1,-0.3,12.7
Cc1ccc(CNC(=O)c2ccc3nc4[nH]c5ccccc5c4nc3c2)cc1,.,-51.8,-7.7,2.4,.,.
CCN1CCN(Cc2ccc(NC(=O)c3ccc(C)c(NC(=O)c4cncc(-c5cccs5)c4)c3)cc2C(F)(F)F)CC1,68.7*,.,.,.,.,.
Cc1cc2nc(/C=C/c3cccnc3)[nH]c2cc1C,66.7*,i,-9.1,2.0,-0.2,3.2
Cc1sc2ncnc(SC(C)C(=O)N3c4ccccc4Sc4ccccc43)c2c1C (centres undefined),.,40.9,.,14.8,0.5,89.9*
CCC(=O)N(C)C[C@H]1Oc2cc(Br)ccc2S(=O)(=O)N([C@@H](C)CO)C[C@@H]1C,12.8,5.4[16.7 µM],-5.2,.,-0.2,-9.4
COc1ccc(S(=O)(=O)N(C)C[C@@H]2Oc3ccc(NC(=O)Cc4cn(C)c5ccccc45)cc3CC(=O)N([C@H](C)CO)C[C@@H]2C)cc1,8.0,75.9*[16.7 µM],.,.,0.1,3.6
C[C@H]1CCCCO[C@H](CN(C)C(=O)c2ccccc2)[C@@H](C)CN([C@@H](C)CO)C(=O)c2cc(NC(=O)Nc3ccc(C(F)(F)F)cc3)ccc2O1,4.7,39.2[16.7 µM],.,85.8*,-0.5,9.1
